Measurements taken from ChEMBL document CHEMBL4350999, “Enhanced tumor retention of NTSR1-targeted agents by employing a hydrophilic cysteine cathepsin inhibitor” (Eur J Med Chem, 2019).
Activity calls are given as the source filed them. The rule behind the calls is not given here.

Tests used:
Cathepsin B [1] = target: T1, Cathepsin B (Homo sapiens, UniProt P07858); assay: Inhibition of human liver cathepsin B assessed as inhibition constant using Z-Arg-Arg-AMC as substrate measured every 5 mins for 1 hr by fluorescence assay
Cathepsin B [2] = target: T1, Cathepsin B; assay: Inhibition of human liver cathepsin B assessed as second order rate constant using Z-Arg-Arg-AMC as substrate measured every 5 mins for 1 hr by fluorescence assay
In short: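 Human liver cathepsin B, 2 nM final, in 0.1 M phosphate pH 5.8 (1 mM EDTA, 2.7 mM DTT, 0.03% Brij35). Enzyme mixed with conjugate (1–500 nM final), then Z-Arg-Arg-AMC added (800 μM final); 37 °C. […] Biological triplicate.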

Cathepsin B [3] = target: T1, Cathepsin B; assay: Inhibition of human liver cathepsin B assessed as pseudo Michaelis-Menten constant at 10 nM using varying levels of Z-Arg-Arg-AMC as substrate measured every 5 mins for 1 hr by fluorescence assay

CC(C)C[C@H](NC(=O)CCC(=O)O)C(=O)N[C@@H](CCCNC(=N)N)C(=O)NCCN=[N+]=[N-]
inhibition (Cathepsin B [1]): inactive
inhibition (Cathepsin B [2]): inactive
K (Cathepsin B [3]): 185 µM
